Experiments:
Salmonella typhimurium [1] = test: Antibacterial activity against Salmonella typhimurium ATCC 14028 infected in ICR mouse model of peritonitis assessed as mouse survival at 1 umol/kg, ip dosed at 0.5 and 8 hrs post infection and measured daily for 7 days
[2] = Drug internalization in mouse RAW264.7 using FITC-labeled compound at 2 uM pre-incubated for 1 hr with lipid rafts disruptor methyl-beta-cyclodextrin followed by compound addition and subsequent incubation for 2 hrs by flow cytometry; assay type: ADME, cell-based; conditions: raw264.7, 2 h
Method in brief: (§1)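 RAW264.7 cells were pretreated 1 h at 37 °C with 3 mM amiloride, 20 µM nocodazole, 6 µg/mL chlorpromazine or 5 mM MβCD. FITC-labeled peptide was then added for 2 h at 37 °C. Extracellular fluorescence was quenched with 0.4% Trypan blue and intracellular fluorescence read by flow cytometry against an untreated control.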

[3] = Drug internalization in mouse RAW264.7 using FITC-labeled compound at 2 uM incubated for 2 hrs at 4 degC by flow cytometry; assay type: ADME, cell-based; conditions: raw264.7, 2 h
[4] = Drug localisation in cytosol of mouse RAW264.7 using FITC-labeled compound at 5 uM incubated for 2 hrs by confocal microscopy; assay type: ADME, cell-based
Method in brief: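 RAW264.7 cells were plated for 18 h at 37 °C, then given 5 µM FITC or FITC-labeled peptide for 2 h. Nuclei were stained with Hoechst 33342 and membranes with FM 4-64 (each 5 µg/mL) for 30 min at 37 °C. Cells were PBS-washed and imaged by confocal fluorescence microscopy.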

[5] = Drug internalization in mouse RAW264.7 using FITC-labeled compound at 2 uM pre-incubated for 1 hr with clathrin-mediated endocytosis inhibitor chlorpromazine followed by compound addition and subsequent incubation for 2 hrs by flow cytometry; assay type: ADME, cell-based; conditions: raw264.7, 2 h
Method in brief: as §1

[6] = Drug internalization in mouse RAW264.7 using FITC-labeled compound at 2 uM pre-incubated for 1 hr with tubulin polymerization inhibitor nocodazole followed by compound addition and subsequent incubation for 2 hrs by flow cytometry; assay type: ADME, cell-based; conditions: raw264.7, 2 h
Method in brief: as §1

[7] = Drug internalization in mouse RAW264.7 using FITC-labeled compound at 2 uM pre-incubated for 1 hr with macropinocytosis inhibitor amiloride followed by compound addition and subsequent incubation for 2 hrs by flow cytometry; assay type: ADME, cell-based; conditions: raw264.7, 2 h
Method in brief: as §1

Salmonella typhimurium [8] = test: Antibacterial activity against Salmonella typhimurium ATCC 14028 incubated for 16 to 18 hrs at pH 7.2 by broth microdilution method; assay type: functional, Salmonella enterica subsp. enterica serovar Typhimurium; conditions: Salmonella enterica
Method in brief: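 Broth microdilution in MH broth. S. Typhimurium ATCC14028 was grown overnight at 37 °C to semi-log phase, pelleted, and diluted to OD600 0.01; final inoculum was 5 × 10^5 CFU/mL. Plates were incubated 16–18 h at 37 °C. MIC is the lowest peptide concentration with no visible growth. Data are in duplicate from at least two independent experiments.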

Structure (SMILES) | Activity (Salmonella typhimurium [1]) | Drug uptake [2] | Drug uptake [3] | Drug uptake [4] | Drug uptake [5] | Drug uptake [6] | Drug uptake [7] | MIC (Salmonella typhimurium [8])
O=C(O)c1cn(C2CC2)c2cc(N3CCNCC3)c(F)cc2c1=O [CIPROFLOXACIN] | 100% | – | – | – | – | – | – | –
N=C(N)NCCC[C@H](NC(=O)[C@H](CCCNC(=N)N)NC(=O)[C@H](CCCNC(=N)N)NC(=O)[C@H](CCC(N)=O)NC(=O)[C@H](CCCNC(=N)N)NC(=O)[C@H](CCCNC(=N)N)NC(=O)[C@H](CCCCN)NC(=O)[C@H](CCCCN)NC(=O)[C@H](CCCNC(=N)N)NC(=O)CNC(=O)[C@@H](N)Cc1ccc(O)cc1)C(=O)O | – | Not Active | Not Active | Active | Not Active | Active | Not Active | > 82.1 µM

Source: ChEMBL document CHEMBL4196141, “Improved Antibacterial Activity of the Marine Peptide N6 against Intracellular Salmonella Typhimurium by Conjugating with the Cell-Penetrating Peptide Tat11 via a Cleavable Linker” (J Med Chem, 2018)
